# Assay results pooled from the literature.
# Protocols differ between the studies behind these lines.
# Target: Serine/threonine-protein kinase LATS1 (LATS1, Homo sapiens, UniProt O95835)
# Sequence (O95835 1-1130, as in one of the studies): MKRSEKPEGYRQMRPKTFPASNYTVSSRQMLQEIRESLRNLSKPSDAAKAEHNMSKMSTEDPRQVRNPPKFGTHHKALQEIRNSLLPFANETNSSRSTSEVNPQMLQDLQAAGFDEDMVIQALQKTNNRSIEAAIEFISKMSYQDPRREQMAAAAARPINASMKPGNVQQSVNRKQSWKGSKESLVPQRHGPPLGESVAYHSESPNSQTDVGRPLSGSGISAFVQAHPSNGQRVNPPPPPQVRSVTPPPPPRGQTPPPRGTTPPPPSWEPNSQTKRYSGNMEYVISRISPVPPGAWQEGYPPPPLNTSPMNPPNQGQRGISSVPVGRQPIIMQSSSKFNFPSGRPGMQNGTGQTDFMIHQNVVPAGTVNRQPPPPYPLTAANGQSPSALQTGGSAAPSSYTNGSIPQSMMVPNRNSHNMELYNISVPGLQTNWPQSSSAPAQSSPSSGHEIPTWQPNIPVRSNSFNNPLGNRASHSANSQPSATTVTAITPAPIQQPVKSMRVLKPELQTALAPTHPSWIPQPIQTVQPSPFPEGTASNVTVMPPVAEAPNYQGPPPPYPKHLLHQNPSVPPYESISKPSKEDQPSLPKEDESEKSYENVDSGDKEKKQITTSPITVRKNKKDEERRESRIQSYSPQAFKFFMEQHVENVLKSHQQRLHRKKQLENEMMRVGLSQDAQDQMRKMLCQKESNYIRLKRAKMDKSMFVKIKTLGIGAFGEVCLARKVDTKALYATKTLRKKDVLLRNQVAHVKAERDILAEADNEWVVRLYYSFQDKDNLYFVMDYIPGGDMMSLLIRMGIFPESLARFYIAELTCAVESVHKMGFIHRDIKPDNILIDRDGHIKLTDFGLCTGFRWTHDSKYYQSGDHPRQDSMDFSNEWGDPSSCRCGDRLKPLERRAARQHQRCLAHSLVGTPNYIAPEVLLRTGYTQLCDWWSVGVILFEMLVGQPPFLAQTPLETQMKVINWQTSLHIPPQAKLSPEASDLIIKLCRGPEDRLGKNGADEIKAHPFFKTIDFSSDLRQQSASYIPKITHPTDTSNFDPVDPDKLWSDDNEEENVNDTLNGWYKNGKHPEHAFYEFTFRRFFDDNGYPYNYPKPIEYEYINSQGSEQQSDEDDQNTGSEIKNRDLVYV
Structure (SMILES),effect on,mode,technique,concentration,measurement,value
CC#CC(=O)N1CCC[C@H]1c1nc(-c2ccc(C(=O)Nc3ccccn3)cc2)c2c(N)nccn12,enzyme activity,inhibitor,,1 µM,inhibition,7%
Cc1cc(-c2ccnc3[nH]cc(F)c23)cc(F)c1[C@@]1(O)[C@H](C)CN(C(=O)CN)C[C@@H]1C,binding,,TR-FRET,,residence time,7.3 min
C1=C/COCc2cc(ccc2OCCN2CCCC2)Nc2nccc(n2)-c2cccc(c2)COC/1,binding,,,0.1 µM,remaining binding,100%
CN1CCN(C(=O)c2ccc(NC(=O)Nc3ccc(N(C)c4ccnc(Nc5ccc(CS(C)(=O)=O)cc5)n4)cc3)cc2)CC1,binding,,,1 µM,remaining binding,68%
CCCCC(=O)Nc1ccc(-c2ccc3ncn(CCC)c(=O)c3c2)cn1,binding,,competition with immobilised ligand,0.5 µM,remaining binding,86%
Cc1cc(-c2ccnc3[nH]cc(F)c23)cc(F)c1[C@@]1(O)[C@H](C)CN(C2CCS(=O)(=O)CC2)C[C@@H]1C,binding,,TR-FRET,,residence time,9.1 min
C=CC(=O)N1CCC([C@@H]2CCNc3c(C(N)=O)c(-c4ccc(Oc5ccccc5)cc4)nn32)CC1,enzyme activity,inhibitor,,1 µM,inhibition,0%
C[C@H]1CC[C@H](n2c3cnccc3c3cnc(Nc4ccc5c(n4)CCN(C(=O)CO)C5)nc32)CC1,cell-free assay,,,1 µM,remaining signal,47%
